Assay results published in ChEMBL document CHEMBL1629527, “In vitro antifungal activities of bis(alkylpyridinium)alkane compounds against pathogenic yeasts and molds” (Antimicrob Agents Chemother, 2010).

Key:
Cryptococcus neoformans [1] = experiment: Antifungal activity against Cryptococcus neoformans after 24 to 72 hrs by broth microdilution method; type: functional
How it was run: (§1)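 Broth microdilution MIC per CLSI M27-A3 (yeasts) or M38-A2 (molds). RPMI 1640 with L-glutamine, without bicarbonate, buffered to pH 7.0 with 0.165 M MOPS. Final test range for the compounds was 0.175–87.5 μM. Incubation at 35°C with visual reading at 24–72 h. MIC was the lowest concentration giving 100% inhibition versus the growth control (azoles 50% or 100%, by organism). Each isolate was run in duplicate in two independent experiments.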

Candida tropicalis [2] = experiment: Antifungal activity against Candida tropicalis after 48 to 72 hrs; type: functional
How it was run: (§2)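 MFC: after the MIC read, 30-μl aliquots from each well without visible growth were plated onto Sabouraud dextrose agar and incubated at 35°C. Reading was at 48–72 h for yeasts and up to 7 days for molds. MFC was the lowest concentration with no colonies.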

Candida parapsilosis [3] = experiment: Antifungal activity against Candida parapsilosis after 48 to 72 hrs; type: functional; how it was run: as §2
Pichia kudriavzevii [4] = experiment: Antifungal activity against Candida krusei after 48 to 72 hrs; type: functional; how it was run: as §2
[5] = system: Meyerozyma guilliermondii; experiment: Antifungal activity against Candida guilliermondii after 48 to 72 hrs; type: functional; how it was run: as §2
Clavispora lusitaniae [6] = experiment: Antifungal activity against Candida lusitaniae after 48 to 72 hrs; type: functional; how it was run: as §2
Cryptococcus neoformans [7] = experiment: Antifungal activity against Cryptococcus neoformans after 48 to 72 hrs; type: functional; how it was run: as §2
[8] = system: Cryptococcus gattii species complex; experiment: Antifungal activity against Cryptococcus gattii after 48 to 72 hrs; type: functional, Cryptococcus bacillisporus; how it was run: as §2
[9] = Toxicity against human erythrocytes assessed as hemolysis; type: cell-based, Erythrocyte
Candida albicans [10] = experiment: Antifungal activity against Candida albicans after 24 to 72 hrs by broth microdilution method; type: functional
How it was run: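 CLSI M27-A3 broth microdilution for yeasts in RPMI 1640 with L-glutamine and no bicarbonate, buffered with 0.165 M MOPS to pH 7.0. Compounds were dissolved in water and tested at 0.175–87.5 μM final, 35°C. MIC was read visually at 24–72 h as 100% inhibition versus growth control. For MFC, 30 μl from clear wells went onto SDA at 35°C for 48–72 h, reading the lowest concentration without colonies. Duplicates, two independent runs.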

Candida tropicalis [11] = experiment: Antifungal activity against Candida tropicalis after 24 to 72 hrs by broth microdilution method; type: functional; how it was run: as §1
Nakaseomyces glabratus = experiment: Antifungal activity against Candida glabrata after 24 to 72 hrs by broth microdilution method; type: functional; how it was run: as §1
Candida parapsilosis [12] = experiment: Antifungal activity against Candida parapsilosis after 24 to 72 hrs by broth microdilution method; type: functional; conditions: Lodderomyces parapsilosis; how it was run: as §1
Candida dubliniensis = experiment: Antifungal activity against Candida dubliniensis after 24 to 72 hrs by broth microdilution method; type: functional; how it was run: as §1
Aspergillus flavus [13] = experiment: Antifungal activity against Aspergillus flavus ATCC 204304 after 48 to 72 hrs; type: functional; how it was run: as §2
[14] = Antifungal activity against Paecilomyces lilacinus 05-200601 after 24 to 72 hrs by broth microdilution method; type: functional; conditions: Purpureocillium lilacinum
How it was run: (§3)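 Mold isolates subcultured on potato dextrose agar, then tested by CLSI M38-A2 broth microdilution in RPMI 1640 (L-glutamine, no bicarbonate) buffered to pH 7.0 with 0.165 M MOPS. Compounds were dissolved in water and tested at a final 0.175–87.5 μM. Plates were incubated at 35°C. MIC was read visually as the lowest concentration giving 100% inhibition versus the growth control. Each isolate was run in duplicate in two independent experiments.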

Rhizopus arrhizus = experiment: Antifungal activity against Rhizopus oryzae 05-203111 after 24 to 72 hrs by broth microdilution method; type: functional; how it was run: as §3
Aspergillus flavus [15] = experiment: Antifungal activity against Aspergillus flavus ATCC 204304 after 24 to 72 hrs by broth microdilution method; type: functional; how it was run: as §1
Aspergillus flavus [16] = experiment: Antifungal activity against Aspergillus flavus 05-203758 after 24 to 72 hrs by broth microdilution method; type: functional; how it was run: as §1
Aspergillus terreus = experiment: Antifungal activity against Aspergillus terreus 05-202844 after 24 to 72 hrs by broth microdilution method; type: functional; how it was run: as §1
Lomentospora prolificans = experiment: Antifungal activity against Scedosporium prolificans 05-203060 after 24 to 72 hrs by broth microdilution method; type: functional; how it was run: as §3
Scedosporium apiospermum = experiment: Antifungal activity against Scedosporium apiospermum 05-203100 after 24 to 72 hrs by broth microdilution method; type: functional; how it was run: as §3
[17] = system: Cunninghamella bertholletiae; experiment: Antifungal activity against Cunninghamella bertholletiae 99-12187 after 24 to 72 hrs by broth microdilution method; type: functional; how it was run: as §1
Lichtheimia corymbifera = experiment: Antifungal activity against Absidia corymbifera 04-200170 after 24 to 72 hrs by broth microdilution method; type: functional; how it was run: as §1
[18] = system: Cryptococcus gattii species complex; experiment: Antifungal activity against Cryptococcus gattii 05-200122 after 24 to 72 hrs by broth microdilution method; type: functional, Cryptococcus bacillisporus; how it was run: as §1
Cryptococcus neoformans [19] = experiment: Antifungal activity against Cryptococcus neoformans 05-202523 after 24 to 72 hrs by broth microdilution method; type: functional; how it was run: as §1
Cryptococcus neoformans [20] = experiment: Antifungal activity against Cryptococcus neoformans ATCC 90112 after 24 to 72 hrs by broth microdilution method; type: functional; how it was run: as §1
Candida tropicalis [21] = experiment: Antifungal activity against Candida tropicalis 04-202361 after 24 to 72 hrs by broth microdilution method; type: functional; how it was run: as §1
Candida parapsilosis [22] = experiment: Antifungal activity against Candida parapsilosis ATCC 22019 after 24 to 72 hrs by broth microdilution method; type: functional; conditions: Lodderomyces parapsilosis; how it was run: as §1
Pichia kudriavzevii [23] = experiment: Antifungal activity against Candida krusei ATCC 6258 after 24 to 72 hrs by broth microdilution method; type: functional; how it was run: as §1
Candida albicans [24] = experiment: Antifungal activity against Candida albicans ATCC 10231 after 24 to 72 hrs by broth microdilution method; type: functional; how it was run: as §1
Candida albicans [25] = experiment: Antifungal activity against Candida albicans ATCC 90028 after 24 to 72 hrs by broth microdilution method; type: functional; how it was run: as §1
Clavispora lusitaniae [26] = experiment: Antifungal activity against Candida lusitaniae after 24 to 72 hrs by broth microdilution method; type: functional; how it was run: as §1
[27] = Antifungal activity against Exophiala jeanselmei 03-200268 after 24 to 72 hrs by broth microdilution method; type: functional; how it was run: as §1

For `CCCCCCc1cc[n+](CCCCCCCCCCCC[n+]2ccc(CCCCCC)cc2)cc1.[Cl-].[Cl-]`, which MIC (Cryptococcus neoformans [1]) is on record?
The MIC was 1.19 µg/mL.

What about the MIC50 (Cryptococcus neoformans [1]) of the same compound?
Its MIC50 is 0.79 µg/mL.

What about the MIC90 (Cryptococcus neoformans [1]) of the same compound?
The MIC90 was 3.11 µg/mL.

And the MFC50 (Candida tropicalis [2])?
Its MFC50 is 1.56 µg/mL.

And the MFC90 (Candida tropicalis [2])?
Its MFC90 is 1.56 µg/mL.

And the MFC (Candida tropicalis [2]; Candida tropicalis)?
The MFC was 0.39 µg/mL.

What about the MFC50 (Candida parapsilosis [3]) of the same compound?
The MFC50 was 49.5 µg/mL.

What about the MFC90 (Candida parapsilosis [3]) of the same compound?
Its MFC90 is 49.5 µg/mL.

And the MFC (Candida parapsilosis [3]; Lodderomyces parapsilosis)?
Its MFC is 24.9 µg/mL.

What about the MFC50 (Pichia kudriavzevii [4]) of the same compound?
The MFC50 was 1.56 µg/mL.

What about the MFC90 (Pichia kudriavzevii [4]) of the same compound?
Its MFC90 is 3.11 µg/mL.

And the MFC (Pichia kudriavzevii [4]; Pichia kudriavzevii)?
Its MFC is 0.79 µg/mL.

And the MFC50 [5]?
The MFC50 was 0.79 µg/mL.

And the MFC90 [5]?
Its MFC90 is 1.56 µg/mL.

And the MFC ([5]; Meyerozyma guilliermondii)?
The MFC was 0.39 µg/mL.

What about the MFC50 (Clavispora lusitaniae [6]) of the same compound?
The MFC50 was 0.79 µg/mL.

And the MFC90 (Clavispora lusitaniae [6])?
The MFC90 was 6.22 µg/mL.

And the MFC (Clavispora lusitaniae [6]; Clavispora lusitaniae)?
The MFC was 0.79 µg/mL.

And the MFC50 (Cryptococcus neoformans [7])?
The MFC50 was 0.79 µg/mL.

What about the MFC90 (Cryptococcus neoformans [7]) of the same compound?
The MFC90 was 12.45 µg/mL.

What about the MFC (Cryptococcus neoformans [7]; Cryptococcus neoformans) of the same compound?
The MFC was 0.79 µg/mL.

And the MFC50 [8]?
The MFC50 was 0.79 µg/mL.

What about the MFC90 [8] of the same compound?
The MFC90 was 0.79 µg/mL.

And the MFC ([8]; Cryptococcus gattii species complex)?
Its MFC is 0.79 µg/mL.

What about the HC50 [9] of the same compound?
The HC50 was > 129 µM.

What about the IC50 [9] of the same compound?
The IC50 was > 48 µM.

What about the MIC (Candida albicans [10]) of the same compound?
The MIC was 1.56 µg/mL.

And the MIC50 (Candida albicans [10])?
The MIC50 was 1.56 µg/mL.

What about the MIC90 (Candida albicans [10]) of the same compound?
Its MIC90 is 1.56 µg/mL.

What about the MIC (Candida tropicalis [11]) of the same compound?
The MIC was 1.18 µg/mL.

What about the MIC50 (Candida tropicalis [11]) of the same compound?
The MIC50 was 1.56 µg/mL.

What about the MIC90 (Candida tropicalis [11]) of the same compound?
The MIC90 was 1.56 µg/mL.

And the MIC (Nakaseomyces glabratus)?
The MIC was 0.739 µg/mL.

What about the MIC50 (Nakaseomyces glabratus) of the same compound?
The MIC50 was 0.79 µg/mL.

And the MIC90 (Nakaseomyces glabratus)?
The MIC90 was 0.79 µg/mL.

What about the MIC (Candida parapsilosis [12]) of the same compound?
Its MIC is 28.6 µg/mL.

And the MIC50 (Candida parapsilosis [12])?
The MIC50 was 24.9 µg/mL.

And the MIC90 (Candida parapsilosis [12])?
The MIC90 was 49.5 µg/mL.

And the MIC (Candida dubliniensis)?
The MIC was 0.739 µg/mL.

And the MIC50 (Candida dubliniensis)?
The MIC50 was 0.79 µg/mL.

What about the MIC90 (Candida dubliniensis) of the same compound?
Its MIC90 is 0.79 µg/mL.

And the MFC (Aspergillus flavus [13])?
Its MFC is 25.3 µg/mL.

What about the MIC [14] of the same compound?
Its MIC is 50.7 µg/mL.

And the MIC (Rhizopus arrhizus)?
Its MIC is 0.79 µg/mL.

What about the MIC (Aspergillus flavus [15]) of the same compound?
The MIC was 12.7 µg/mL.

And the MIC (Aspergillus flavus [16])?
Its MIC is 25.3 µg/mL.

What about the MIC (Aspergillus terreus) of the same compound?
Its MIC is 0.79 µg/mL.

And the MIC (Lomentospora prolificans)?
The MIC was 25.3 µg/mL.

What about the MIC (Scedosporium apiospermum) of the same compound?
The MIC was 50.7 µg/mL.

What about the MIC [17] of the same compound?
The MIC was 12.7 µg/mL.

And the MIC (Lichtheimia corymbifera)?
The MIC was 50.7 µg/mL.

What about the MIC [18] of the same compound?
Its MIC is 0.79 µg/mL.

And the MIC (Cryptococcus neoformans [19])?
Its MIC is 6.3 µg/mL.

What about the MIC (Cryptococcus neoformans [20]) of the same compound?
Its MIC is 0.79 µg/mL.

What about the MIC (Candida tropicalis [21]) of the same compound?
Its MIC is 0.79 µg/mL.

And the MIC (Candida parapsilosis [22])?
The MIC was 0.79 µg/mL.

What about the MIC (Pichia kudriavzevii [23]) of the same compound?
Its MIC is 3.2 µg/mL.

What about the MIC (Candida albicans [24]) of the same compound?
Its MIC is 0.79 µg/mL.

What about the MIC (Candida albicans [25]) of the same compound?
The MIC was 0.79 µg/mL.

What about the MIC (Clavispora lusitaniae [26]) of the same compound?
Its MIC is 1.04 µg/mL.

And the MIC50 (Clavispora lusitaniae [26])?
The MIC50 was 0.79 µg/mL.

And the MIC90 (Clavispora lusitaniae [26])?
The MIC90 was 1.56 µg/mL.

And the MIC [27]?
The MIC was 0.79 µg/mL.
